Activity calls are given as the source filed them. The rule behind the calls is not given here.
What was measured:
[1] = species on record: Homo sapiens; experiment: Induction of necrosis in human GIN28 cells assessed as induction of nuclear membrane permeability at 12.5 uM measured after 48 hrs by Hoechst 33342/propidium iodide staining based fluorescence microscopy analysis; assay type: functional, cell-based
Procedure, shortened: (§1)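 Cells dosed 48 h with 12.5 μM inhibitor, with 70% ethanol or DMEM (negative) as controls. Nuclei then double-stained with Hoechst 33342 and propidium iodide and examined by fluorescence microscopy.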

[2] = species on record: Homo sapiens; experiment: Induction of apoptosis in human GIN8 cells assessed as increase in caspase 3/7 activation at 12.5 uM measured after 48 hrs by CellEvent caspase 3/7 probe based fluorescence analysis; assay type: functional, cell-based
Procedure, shortened: (§2)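 Cells exposed 48 h to compounds diluted in 10% FBS DMEM. Activated caspase-3/7 detected with the CellEvent probe. Staurosporine 10.0 μM served as reference inducer. Mean ± SEM (n = 3). Two-way ANOVA with Dunnett's test.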

[3] = species on record: Homo sapiens; experiment: Induction of apoptotic death in human GIN8 cells assessed as […] at 12.5 uM measured after 48 hrs by Hoechst 33342/propidium iodide staining based fluorescence microscopy analysis; assay type: functional, cell-based; procedure, shortened: as §1
[4] = species on record: Homo sapiens; experiment: Induction of apoptotic death in human GIN28 cells assessed as nuclear fragmentation at 12.5 uM measured after 48 hrs by Hoechst 33342/propidium iodide staining based fluorescence microscopy analysis; assay type: functional, cell-based; procedure, shortened: as §1
[5] = species on record: Homo sapiens; experiment: Cytotoxicity against human GCE28 cells assessed as reduction in cell viability at 5 ug/ml measured after 48 hrs using Tween 80-formulated compound by Prestoblue assay; assay type: functional, cell-based
Procedure, shortened: (§3)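 Inhibitor either dissolved in DMSO, inkjet-printed into polymer, or suspended in PBS, then diluted in DMEM. Polymer-alone and untreated controls included. Viability read by PrestoBlue after 48 h, mean ± SD.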

[6] = species on record: Homo sapiens; experiment: Cytotoxicity against human GIN8 cells assessed as reduction in cell viability at 5 ug/ml measured after 48 hrs using compound dissolved in DMSO by Prestoblue assay; assay type: functional, cell-based; procedure, shortened: as §3
[7] = Synergistic cytotoxicity against human GIN8 cells assessed as combination index measured after 48 hrs in presence of 3-(4-chlorophenyl)-1-(2-chloro-2-phenylethyl)pyrazolo[3,4-d]pyrimidin-4-amine by Chou-Talalay assay; assay type: functional
Procedure, shortened: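 Two kinase inhibitors were combined at a 1:1 molar ratio, diluted in DMEM with 10% FBS, and incubated with the GBM cells for 48 h. Viability was read by PrestoBlue. Combination index values were calculated from three independent IC50 experiments (n = 3) and are reported as mean ± SD.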

[8] = species on record: Homo sapiens; experiment: Cytotoxicity against human GIN28 cells assessed as reduction in cell viability at 5 ug/ml measured after 48 hrs using compound dissolved in DMSO by Prestoblue assay; assay type: functional, cell-based; procedure, shortened: as §3
[9] = species on record: Homo sapiens; experiment: Cytotoxicity against human GIN28 cells assessed as reduction in cell viability at 5 ug/ml measured after 48 hrs using Pluronic-F68-formulated compound by Prestoblue assay; assay type: functional, cell-based; procedure, shortened: as §3
[10] = Additive cytotoxicity against human GIN28 cells assessed as combination index measured after 48 hrs in presence of 2-[[4-(2-phenylethylamino)-1-[styryl]pyrazolo[3,4-d]pyrimidin-6-yl]amino]ethanol by Chou-Talalay assay; assay type: functional
Procedure, shortened: (§4)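 Each drug pair dosed at a 1:1 molar ratio on the GBM lines and incubated 48 h. CI computed from three independent IC50 experiments (n = 3), reported as mean ± SD.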

[11] = species on record: Homo sapiens; experiment: Cytotoxicity against human GIN8 cells assessed as reduction in cell viability at 5 ug/ml measured after 48 hrs using Pluronic-F68-formulated compound by Prestoblue assay; assay type: functional, cell-based; procedure, shortened: as §3
[12] = species on record: Homo sapiens; experiment: Induction of apoptotic death in human GIN8 cells assessed as presence of apoptotic bodies at 12.5 uM measured after 48 hrs by Hoechst 33342/propidium iodide staining based fluorescence microscopy analysis; assay type: functional, cell-based; procedure, shortened: as §1
[13] = species on record: Homo sapiens; experiment: Induction of apoptotic death in human GCE28 cells assessed as […] at 12.5 uM measured after 48 hrs by Hoechst 33342/propidium iodide staining based fluorescence microscopy analysis; assay type: functional, cell-based; procedure, shortened: as §1
[14] = species on record: Homo sapiens; experiment: Induction of apoptotic death in human GCE28 cells assessed as presence of apoptotic bodies at 12.5 uM measured after 48 hrs by Hoechst 33342/propidium iodide staining based fluorescence microscopy analysis; assay type: functional, cell-based; procedure, shortened: as §1
[15] = species on record: Homo sapiens; experiment: Induction of apoptotic death in human GIN8 cells assessed as nuclear fragmentation at 12.5 uM measured after 48 hrs by Hoechst 33342/propidium iodide staining based fluorescence microscopy analysis; assay type: functional, cell-based; procedure, shortened: as §1
[16] = Cytotoxicity against human GIN8 cells derived from invasive region of GBM patient assessed as reduction in cell viability measured after 48 hrs by Prestoblue assay; assay type: functional, cell-based
Procedure, shortened: (§5)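 Compounds diluted in DMEM containing 10% FBS and applied for 48 h. Viability read by PrestoBlue. IC50 calculated from three independent experiments, mean ± SE. Two-way ANOVA with Dunnett's multiple comparisons test.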

[17] = species on record: Homo sapiens; experiment: Cytotoxicity against human GIN28 cells assessed as reduction in cell viability at 5 ug/ml measured after 48 hrs using Tween 80-formulated compound by Prestoblue assay; assay type: functional, cell-based; procedure, shortened: as §3
[18] = Apparent water solubility of the compound in PBS formulated with 900 ug/ml of polymer Pluronic F-68 at 100 ug/ml by UV-Visible spectral analysis; assay type: physicochemical; details: buffer
[19] = Additive cytotoxicity against human GCE28 cells assessed as combination index measured after 48 hrs in presence of 2-[[4-(2-phenylethylamino)-1-[styryl]pyrazolo[3,4-d]pyrimidin-6-yl]amino]ethanol by Chou-Talalay assay; assay type: functional; procedure, shortened: as §4
[20] = Cytotoxicity against human GIN28 cells derived from invasive region of GBM patient assessed as reduction in cell viability measured after 48 hrs by Prestoblue assay; assay type: functional, cell-based; procedure, shortened: as §5
[21] = Synergistic cytotoxicity against human GIN28 cells assessed as combination index measured after 48 hrs in presence of 3-(4-chlorophenyl)-1-(2-chloro-2-phenylethyl)pyrazolo[3,4-d]pyrimidin-4-amine by Chou-Talalay assay; assay type: functional; procedure, shortened: as §4
[22] = species on record: Homo sapiens; experiment: Cytotoxicity against human GIN8 cells assessed as reduction in cell viability at 5 ug/ml measured after 48 hrs using PVPVA-formulated compound by Prestoblue assay; assay type: functional, cell-based; procedure, shortened: as §3
[23] = Synergistic cytotoxicity against human GCE28 cells assessed as combination index measured after 48 hrs in presence of 3-(4-chlorophenyl)-1-(2-chloro-2-phenylethyl)pyrazolo[3,4-d]pyrimidin-4-amine by Chou-Talalay assay; assay type: functional; procedure, shortened: as §4
[24] = species on record: Homo sapiens; experiment: Cytotoxicity against human GIN8 cells assessed as cell viability at 5 ug/ml measured after 48 hrs using compound suspended in PBS by Prestoblue assay; assay type: functional, cell-based; procedure, shortened: as §3
[25] = species on record: Homo sapiens; experiment: Induction of apoptotic death in human GIN28 cells assessed as presence of apoptotic bodies at 12.5 uM measured after 48 hrs by Hoechst 33342/propidium iodide staining based fluorescence microscopy analysis; assay type: functional, cell-based; procedure, shortened: as §1
[26] = Apparent water solubility of the compound in PBS formulated with 900 ug/ml polymer Tween 80 at 100 ug/ml by UV-Visible spectral analysis; assay type: physicochemical; details: buffer
[27] = species on record: Homo sapiens; experiment: Induction of necrosis in human GCE28 cells assessed as induction of nuclear membrane permeability at 12.5 uM measured after 48 hrs by Hoechst 33342/propidium iodide staining based fluorescence microscopy analysis; assay type: functional, cell-based; procedure, shortened: as §1
[28] = species on record: Homo sapiens; experiment: Cytotoxicity against human GCE28 cells assessed as reduction in cell viability at 5 ug/ml measured after 48 hrs using compound dissolved in DMSO by Prestoblue assay; assay type: functional, cell-based; procedure, shortened: as §3
[29] = species on record: Homo sapiens; experiment: Cytotoxicity against human GIN28 cells assessed as cell viability at 5 ug/ml measured after 48 hrs using compound suspended in PBS by Prestoblue assay; assay type: functional, cell-based; procedure, shortened: as §3
[30] = species on record: Homo sapiens; experiment: Induction of apoptosis in human GIN28 cells assessed as increase in caspase 3/7 activation at 12.5 uM measured after 48 hrs by CellEvent caspase 3/7 probe based fluorescence analysis; assay type: functional, cell-based; procedure, shortened: as §2

ClC(Cn1ncc2c(Nc3cccc(Br)c3)nc(SCCN3CCOCC3)nc21)c1ccccc1 (stereo not given)
Activity [1]: inactive | Activity [2]: Active | Activity [3]: Active | Activity [4]: Active | Activity [5]: Active | Activity [6]: Active | CI [7]: 0.53 | Activity [8]: Active | Activity [9]: Active | CI [10]: 0.9 | Activity [11]: Active | Activity [12]: Active | Activity [13]: Active | Activity [14]: Active | Activity [15]: Active | IC50 [16]: 11.2 µM | Activity [17]: Active | solubility [18]: Soluble | CI [19]: 0.97 | IC50 [20]: 7.7 µM | CI [21]: 0.76 | Activity [22]: Active | CI [23]: 0.88 | Activity [24]: inactive | Activity [25]: Active | solubility [26]: Soluble | Activity [27]: inactive | Activity [28]: Active | Activity [29]: inactive | Activity [30]: Active

From ChEMBL document CHEMBL4613280, “Development of Pyrazolo[3,4-d]pyrimidine Kinase Inhibitors as Potential Clinical Candidates for Glioblastoma Multiforme” (ACS Med Chem Lett, 2020)
